ChEMBL document CHEMBL1153377, “8-Bromo-9-alkyl adenine derivatives as tools for developing new adenosine A2A and A2B receptors ligands” (Bioorg Med Chem, 2009)

Assays:
Adenosine receptor A2b = target: T1, Adenosine receptor A2b (Homo sapiens, UniProt P29275); experiment: Antagonist activity at human adenosine A2B receptor expressed in CHO cells assessed as inhibition of NECA-stimulated adenylyl cyclase activity; assay type: functional, cell-based
T1 sequence (P29275 whole entry): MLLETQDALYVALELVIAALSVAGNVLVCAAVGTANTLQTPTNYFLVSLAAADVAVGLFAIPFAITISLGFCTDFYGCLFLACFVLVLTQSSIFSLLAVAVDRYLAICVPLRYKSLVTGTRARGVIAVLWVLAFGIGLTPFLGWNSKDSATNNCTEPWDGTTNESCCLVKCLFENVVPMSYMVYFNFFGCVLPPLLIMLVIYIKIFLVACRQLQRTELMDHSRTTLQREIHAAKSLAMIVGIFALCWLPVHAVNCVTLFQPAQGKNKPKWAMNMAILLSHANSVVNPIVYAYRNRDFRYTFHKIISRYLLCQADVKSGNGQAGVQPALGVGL
Outline: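 Membranes from CHO cells stably transfected with human A2B receptor, prepared by a single high-speed centrifugation of the homogenate, resuspended in 50 mM Tris/HCl pH 7.4 and used at once. Inhibition of NECA-stimulated adenylyl cyclase activity measured; IC50 converted to Ki by Cheng-Prusoff equation.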

Adenosine receptor A1 = target: T2, Adenosine receptor A1 (Homo sapiens, UniProt P30542); experiment: Displacement of [3H]CCPA from human adenosine A1 receptor expressed in CHO cells; assay type: cell-based
T2 sequence (P30542 whole entry): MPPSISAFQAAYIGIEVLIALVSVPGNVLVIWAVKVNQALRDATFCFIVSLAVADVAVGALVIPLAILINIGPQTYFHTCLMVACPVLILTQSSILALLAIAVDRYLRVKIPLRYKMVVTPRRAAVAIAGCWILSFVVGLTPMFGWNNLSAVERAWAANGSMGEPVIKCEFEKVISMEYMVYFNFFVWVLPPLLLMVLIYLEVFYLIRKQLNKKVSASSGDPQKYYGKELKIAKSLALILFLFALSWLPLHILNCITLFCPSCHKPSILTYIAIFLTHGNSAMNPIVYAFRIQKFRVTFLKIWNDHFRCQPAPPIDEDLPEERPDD
Outline: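 Membranes from CHO cells stably expressing human A1 receptor (1000 g spin to clear nuclei, then 100,000 g pellet, stored -80 °C in binding buffer). Competition binding with 1 nM [3H]CCPA; nonspecific binding defined with 1 mM theophylline. Ki calculated from competition curves.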

Adenosine receptor A3 = target: T3, Adenosine receptor A3 (Homo sapiens, UniProt P0DMS8); experiment: Displacement of [3H]NECA from human adenosine A3 receptor expressed in CHO cells; assay type: cell-based
T3 sequence (P0DMS8 whole entry): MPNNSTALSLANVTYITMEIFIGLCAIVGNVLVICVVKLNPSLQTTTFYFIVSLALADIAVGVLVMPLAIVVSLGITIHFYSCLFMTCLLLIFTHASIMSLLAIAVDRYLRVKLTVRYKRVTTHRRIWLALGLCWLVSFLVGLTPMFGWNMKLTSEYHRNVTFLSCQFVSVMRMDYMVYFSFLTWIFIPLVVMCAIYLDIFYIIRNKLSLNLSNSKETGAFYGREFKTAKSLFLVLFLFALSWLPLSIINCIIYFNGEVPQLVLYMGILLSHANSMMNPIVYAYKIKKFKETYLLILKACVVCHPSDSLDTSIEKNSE
Outline: (§1)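 CHO cells stably expressing human receptor; membranes from a two-step spin (1000 g, then 100,000 g), resuspended in binding buffer, stored -80 °C. Competition with [3H]NECA at 30 nM (A2A) or 10 nM (A3); nonspecific binding defined with […]. Ki derived from competition experiments.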

Adenosine receptor A2a = Adenosine receptor A2a (Homo sapiens, UniProt P29274); experiment: Displacement of [3H]NECA from human adenosine A2A receptor expressed in CHO cells; assay type: cell-based; outline: as §1
Adenosine receptor A2a, sequence (P29274 whole entry): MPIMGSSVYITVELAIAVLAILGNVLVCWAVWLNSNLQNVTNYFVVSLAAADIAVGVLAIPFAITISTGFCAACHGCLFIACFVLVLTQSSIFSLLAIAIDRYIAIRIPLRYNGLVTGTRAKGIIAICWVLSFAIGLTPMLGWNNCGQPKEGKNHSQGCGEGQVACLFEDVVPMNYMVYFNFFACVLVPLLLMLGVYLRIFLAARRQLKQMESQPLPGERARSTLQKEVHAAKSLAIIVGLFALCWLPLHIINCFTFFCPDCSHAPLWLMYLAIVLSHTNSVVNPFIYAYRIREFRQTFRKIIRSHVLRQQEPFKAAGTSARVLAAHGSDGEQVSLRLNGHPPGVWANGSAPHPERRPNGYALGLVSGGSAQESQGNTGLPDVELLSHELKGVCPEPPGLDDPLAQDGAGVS

Row | Ki (Adenosine receptor A2b) | Ki (Adenosine receptor A1) | Ki (Adenosine receptor A3) | Ki (Adenosine receptor A2a) | SMILES
1 | > 30 µM | 6.7 µM | ≥ 100 µM | 6.1 µM | Nc1ncnc2c1nc(Br)n2Cc1ccccc1
2 | > 30 µM | > 100 µM | > 100 µM | 3.9 µM | Nc1ncnc2c1ncn2CCCO
3 | 1.1 µM | 0.83 µM | 15 µM | 0.074 µM | CC(C)n1c(Br)nc2c(N)ncnc21
4 | > 30 µM | > 100 µM | > 100 µM | > 100 µM | Nc1ncnc2ncn(CCCO)c12
5 | > 30 µM | 20 µM | > 100 µM | 12 µM | CC(C)n1cnc2ncnc(N)c21
6 | > 30 µM | > 100 µM | > 100 µM | > 100 µM | Cn1cnc2ncnc(N)c21
7 | > 30 µM | > 100 µM | > 100 µM | 30 µM | CCn1cnc2ncnc(N)c21
8 | 19 µM | 34 µM | > 100 µM | 16 µM | CCC(C)n1cnc2c(N)ncnc21 (stereo not given)
9 | 0.84 µM | 0.28 µM | 28 µM | 0.052 µM | CCn1c(Br)nc2c(N)ncnc21
10 | 2.8 µM | 1.5 µM | > 100 µM | 0.62 µM | Nc1ncnc2c1nc(Br)n2CCO
11 | > 30 µM | > 100 µM | > 100 µM | > 100 µM | Nc1ncnc2ncn(CC(O)CO)c12 (stereo not given)
12 | 1.7 µM | 9.4 µM | ≥ 100 µM | 9.6 µM | CCCn1cnc2c(N)ncnc21
13 | 0.64 µM | 2.9 µM | ≥ 100 µM | 1.1 µM | CC(O)Cn1c(Br)nc2c(N)ncnc21 (stereo not given)
14 | > 30 µM | > 100 µM | > 100 µM | > 100 µM | CC(C)Cn1cnc2c(N)ncnc21
15 | > 30 µM | 29 µM | > 100 µM | 3.1 µM | CC(O)Cn1cnc2c(N)ncnc21 (stereo not given)
16 | > 30 µM | 4.9 µM | > 100 µM | 1.6 µM | C=CCCn1c(Br)nc2c(N)ncnc21
17 | 1.2 µM | 3.1 µM | 15 µM | 0.39 µM | CCC(C)n1c(Br)nc2c(N)ncnc21 (stereo not given)
18 | > 30 µM | > 100 µM | > 100 µM | 8.5 µM | C=CCCn1cnc2c(N)ncnc21
19 | 4.1 µM | 2.2 µM | 6.2 µM | 0.66 µM | Nc1ncnc2c1nc(Br)n2C1CCC1
20 | > 30 µM | 33 µM | > 10 µM | 3.2 µM | Nc1ncnc2nc(Br)[nH]c12
21 | 16 µM | 4.3 µM | > 100 µM | 4.1 µM | CC(C)n1cnc2c(N)ncnc21
22 | > 30 µM | > 100 µM | > 100 µM | 8.5 µM | Nc1ncnc2c1ncn2C[C@H](O)CO [(S)-DHPA]

Further lines, the compound ahead of its results:

Row | SMILES | Ki (Adenosine receptor A2b) | Ki (Adenosine receptor A1) | Ki (Adenosine receptor A3) | Ki (Adenosine receptor A2a)
23 | Nc1ncnc2c1ncn2C1CCCC1 | > 30 µM | 10 µM | 13 µM | 1.8 µM
24 | CCn1cnc2c(N)ncnc21 | > 30 µM | 7.4 µM | > 100 µM | 2.2 µM
25 | Nc1ncnc2c1ncn2CCc1ccccc1 | > 30 µM | > 100 µM | > 100 µM | 9.6 µM
26 | CCCn1cnc2ncnc(N)c21 | > 30 µM | > 100 µM | > 100 µM | 18 µM
27 | CCCCn1cnc2c(N)ncnc21 | > 30 µM | > 100 µM | > 100 µM | 7.8 µM
28 | Nc1ncnc2c1nc(Br)n2C1CCCC1 | 0.86 µM | 1 µM | 4.2 µM | 1.9 µM
29 | Nc1ncnc2c1ncn2C1CCC1 | 17 µM | 8.7 µM | 33 µM | 4.8 µM
30 | Nc1ncnc2ncn(CCO)c12 | > 30 µM | > 100 µM | > 100 µM | > 100 µM
31 | Nc1ncnc2c1ncn2C1CC1 | > 30 µM | > 100 µM | > 100 µM | 2.3 µM
32 | CC(C)Cn1cnc2ncnc(N)c21 | > 30 µM | > 100 µM | > 100 µM | > 100 µM
33 | CC(C)Cn1c(Br)nc2c(N)ncnc21 | 4.2 µM | 4.9 µM | 15 µM | 6 µM
34 | Nc1ncnc2c1nc(Br)n2C1CCCCCC1 | > 30 µM | > 100 µM | > 100 µM | > 100 µM
35 | CCC(C)n1cnc2ncnc(N)c21 (stereo not given) | > 30 µM | > 100 µM | > 100 µM | > 100 µM
36 | Nc1ncnc2c1nc(Br)n2CCCO | 5.1 µM | 1 µM | 3.2 µM | 0.085 µM
37 | CC(O)Cn1cnc2ncnc(N)c21 (stereo not given) | > 30 µM | > 100 µM | > 100 µM | > 100 µM
38 | Nc1ncnc2c1nc(Br)n2CCc1ccccc1 | > 30 µM | 12 µM | > 30 µM | 4.9 µM
39 | CCCCn1c(Br)nc2c(N)ncnc21 | 5.6 µM | 3.2 µM | > 100 µM | 0.73 µM
40 | Nc1ncnc2c1nc(Br)n2CC(O)CO (stereo not given) | 7.1 µM | 16 µM | ≥ 100 µM | 4 µM
41 | CCCn1c(Br)nc2c(N)ncnc21 | 0.2 µM | 1.1 µM | ≥ 100 µM | 0.3 µM
42 | C=CCn1c(Br)nc2c(N)ncnc21 | 4.6 µM | 8.4 µM | 20 µM | 0.73 µM
43 | Cn1c(Br)nc2c(N)ncnc21 | 0.72 µM | 0.57 µM | > 100 µM | 0.12 µM
44 | Nc1ncnc2c1nc(Br)n2C1CCCCC1 | > 30 µM | 4.6 µM | 11 µM | 15 µM
45 | Nc1ncnc2c1ncn2C1CCCCCC1 | > 30 µM | > 100 µM | > 100 µM | 11 µM
46 | Nc1ncnc2c1ncn2C1CCCCC1 | > 30 µM | > 100 µM | > 100 µM | > 100 µM
47 | Cn1cnc2c(N)ncnc21 | > 30 µM | 12 µM | > 100 µM | 
48 | Nc1ncnc2c1ncn2CCO | > 30 µM | 29 µM | > 100 µM | 11 µM
49 | Nc1ncnc2c1ncn2Cc1ccccc1 [9-BENZYL-9H-ADENINE] | > 30 µM | > 100 µM | > 100 µM | 8.5 µM
